Results from ChEMBL document CHEMBL1821605, “4-Quinazolinyloxy-diaryl ureas as novel BRAFV600E inhibitors” (Bioorg Med Chem Lett, 2011).
pIC50, pKd: −log10 of the molar value. The source made the active and inactive calls. The rule behind the calls is not given here.

Legend:
[1] = target: T1, Serine/threonine-protein kinase B-raf (Homo sapiens, UniProt P15056, V600E); assay: Binding affinity to BRAF V600E mutant
[2] = target: T1, Serine/threonine-protein kinase B-raf; assay: Inhibition of BRAF V600E mutant-dependent MEK phosphorylation in A375 cells; format: cell-based, A-375
[3] = Oral bioavailability in rat; format: ADME, organism-based; settings: in vivo
Outline: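 Oral bioavailability (%F) was measured in rats, generally dosing the hydrochloride salt; some compounds were given as free base.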

[4] = AUC in mouse plasma at 100 mg/kg, po; format: ADME, organism-based; parameters: dose 100 mg/kg, route oral
Outline: (§1)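 Compound given orally to mice at the stated dose. Plasma exposure reported as AUC in μM × h.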

[5] = tested on: COLO 205; assay: Antitumor activity against human COLO205 cells xenografted in nude mouse assessed as tumor growth inhibition at 100 mg/kg, po bid upto 8 days; format: functional; settings: COLO 205, 192 h, read-out: TGI
Outline: (§2)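 Mice bearing Colo-205 tumors were dosed orally bid at 30, 55 or 100 mg/kg and compared with a vehicle control group. Tumor growth was followed over the dosing period, […]. Outcomes recorded were stasis, regrowth, incidence of regressions and % growth inhibition. Significance was tested against vehicle.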

[6] = tested on: COLO 205; assay: Antitumor activity against human COLO205 cells xenografted in nude mouse assessed as complete suppression of tumor regrowth at 100 mg/kg, po bid before 15 days; format: functional, organism-based; parameters: dose 100 mg/kg; outline: as §2
[7] = tested on: Mus musculus; assay: Toxicity in nude mouse xenografted with human COLO205 cells assessed as body weight loss at 30 to 100 mg/kg, po bid upto 15 days; format: organism-based, COLO 205; parameters: dose 30-100 mg/kg, route oral; settings: in vivo, 360 h
Outline: (§3)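 Body weight was monitored in Colo-205 xenograft-bearing mice during oral bid dosing, with maximum % loss recorded. Monitoring continued after dosing stopped to assess reversibility.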

[8] = tested on: Mus musculus; assay: Toxicity in nude mouse xenografted with human COLO205 cells assessed as body weight loss at 10 to 100 mg/kg, po bid upto 15 days; format: organism-based, COLO 205; parameters: dose 10-100 mg/kg, route oral; settings: in vivo, 360 h; outline: as §3
[9] = tested on: Mus musculus; assay: Inhibition of BRAF V600E mutant-dependent MEK phosphorylation in Colo205 cells xenografted in nude mouse at 100 mg/kg, po bid for 5 days measured at 10 hrs post-dose; format: functional; settings: COLO 205
Outline: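 Colo-205 xenograft mice were dosed orally at 100 mg/kg bid. On day 5 of dosing, tumor tissue was collected 10 h post-dose and phosphorylated MEK levels were measured against vehicle.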

[10] = tested on: Mus musculus; assay: Inhibition of BRAF V600E mutant-dependent MEK phosphorylation in Colo205 cells xenografted in nude mouse at 100 mg/kg, po bid for 5 days measured at 24 hrs post-dose; format: functional; settings: COLO 205
[11] = tested on: Mus musculus; assay: Inhibition of BRAF V600E mutant-dependent MEK phosphorylation in Colo205 cells xenografted in nude mouse assessed as compound concentration in tumor required for maximum % inhibition; format: functional
[12] = tested on: Mus musculus; assay: Inhibition of BRAF V600E mutant-dependent MEK phosphorylation in Colo205 cells xenografted in nude mouse assessed as compound concentration in plasma required for maximum % inhibition; format: functional
[13] = tested on: COLO 205; assay: Antitumor activity against human COLO205 cells xenografted in nude mouse assessed as tumor stasis at 100 mg/kg, po bid upto 8 days; format: functional, organism-based; parameters: dose 100 mg/kg; outline: as §2
[14] = tested on: COLO 205; assay: Antitumor activity against human COLO205 cells xenografted in nude mouse assessed as tumor stasis at 55 mg/kg, po bid upto 8 days; format: functional, organism-based; parameters: dose 55 mg/kg; outline: as §2
[15] = tested on: COLO 205; assay: Antitumor activity against human COLO205 cells xenografted in nude mouse assessed as tumor stasis at > 100 mg/kg, […]; format: functional, organism-based; parameters: dose 100 mg/kg
[16] = tested on: COLO 205; assay: Antitumor activity against human COLO205 cells xenografted in nude mouse assessed as tumor stasis at 100 mg/kg, po bid upto 15 days; format: functional, organism-based; parameters: dose 100 mg/kg; outline: as §2
[17] = AUC in mouse plasma at 30 mg/kg, po; format: ADME, organism-based; parameters: dose 30 mg/kg, route oral; outline: as §1
[18] = tested on: COLO 205; assay: Antitumor activity against human COLO205 cells xenografted in nude mouse assessed as tumor growth inhibition at 55 mg/kg, po bid upto 8 days; format: functional; settings: COLO 205, 192 h, read-out: TGI; outline: as §2
[19] = tested on: COLO 205; assay: Antitumor activity against human COLO205 cells xenografted in nude mouse assessed as tumor regression at 100 mg/kg, po bid upto 15 days; format: functional; outline: as §2

T1 sequence (P15056 2-766 V600E limits assumed): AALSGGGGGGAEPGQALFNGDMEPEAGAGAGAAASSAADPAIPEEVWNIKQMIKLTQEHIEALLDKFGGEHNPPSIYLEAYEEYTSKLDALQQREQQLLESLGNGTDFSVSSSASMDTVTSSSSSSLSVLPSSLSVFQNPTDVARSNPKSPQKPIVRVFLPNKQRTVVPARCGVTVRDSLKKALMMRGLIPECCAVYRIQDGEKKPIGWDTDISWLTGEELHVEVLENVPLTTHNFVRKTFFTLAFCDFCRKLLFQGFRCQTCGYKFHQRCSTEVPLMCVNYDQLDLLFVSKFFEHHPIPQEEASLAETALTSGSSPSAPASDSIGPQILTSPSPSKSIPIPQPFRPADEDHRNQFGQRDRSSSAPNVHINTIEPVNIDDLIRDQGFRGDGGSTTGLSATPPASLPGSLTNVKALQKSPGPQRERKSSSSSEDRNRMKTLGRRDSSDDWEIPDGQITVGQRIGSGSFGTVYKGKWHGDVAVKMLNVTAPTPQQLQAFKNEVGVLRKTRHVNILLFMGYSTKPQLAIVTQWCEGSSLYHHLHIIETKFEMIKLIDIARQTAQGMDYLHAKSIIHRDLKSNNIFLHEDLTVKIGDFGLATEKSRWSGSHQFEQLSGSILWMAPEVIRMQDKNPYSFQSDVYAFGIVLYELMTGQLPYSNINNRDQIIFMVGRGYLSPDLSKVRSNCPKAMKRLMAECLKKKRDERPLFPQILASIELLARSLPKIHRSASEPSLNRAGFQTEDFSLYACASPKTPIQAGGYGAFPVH

| Compound | pKd [1] | pIC50 [2] | bioavailability [3] [%] | also measured |
| --- | --- | --- | --- | --- |
| COc1cc2ncnc(Oc3ccc(F)c(NC(=O)Nc4cc(C(C)(C)C)on4)c3)c2cc1OC | 7.25 | 6.95 | – | – |
| COc1cc2c(Oc3cccc(NC(=O)Nc4cc(C(C)(C)C)on4)c3)ncnc2cc1OCCCN1CCOCC1 | 7.25 | 7.02 | 18 | – |
| COc1cc2ncnc(Nc3ccc(NC(=O)Nc4cc(C(C)(C)C)on4)cc3)c2cc1OC | 6.32 | – | – | – |
| CCOc1cc2c(Oc3cccc(NC(=O)Nc4cc(C(C)(C)C)on4)c3)ncnc2cc1OC.Cl | – | – | 30 | – |
| CCOc1cc2ncnc(Oc3cccc(NC(=O)Nc4cc(C(C)(C)C)on4)c3)c2cc1OC.Cl | – | – | 16 | – |
| COc1cc2ncnc(Oc3cccc(NC(=O)Nc4ccc(Cl)cc4)c3)c2cc1OC | 7.52 | 5.73 | – | – |
| COc1cccc(NC(=O)Nc2cccc(Oc3ncnc4cc(OC)c(OC)cc34)c2)c1 | 7.05 | 5.00 | – | – |
| CCOc1cc2ncnc(Oc3cccc(NC(=O)Nc4cc(C(C)(C)C)on4)c3)c2cc1OC | 7.09 | 6.76 | – | – |
| COc1cc2ncnc(Oc3cccc(NC(=O)Nc4ccccc4)c3)c2cc1OC | 6.43 | – | – | – |
| COc1cc2ncnc(Oc3cccc(NC(=O)Nc4cc(C(C)(C)C)on4)c3)c2cc1OCCN1CCCCC1 | 7.02 | 6.53 | – | – |
| COc1cc2ncnc(Oc3cccc(NC(=O)Nc4cc(C(C)(C)C)on4)c3)c2cc1OCCN1CCOCC1 | 7.42 | 7.28 | 11 | – |
| COc1cc2ncnc(Oc3ccc(Cl)c(NC(=O)Nc4cc(C(C)(C)C)on4)c3)c2cc1OC | 7.00 | 6.64 | – | – |
| COc1cc2ncnc(Oc3cccc(NC(=O)Nc4ccc(Cl)c(C(F)(F)F)c4)c3)c2cc1OC | 7.01 | 6.16 | – | – |
| COc1cc2ncnc(Oc3cccc(NC(=O)Nc4cc(C(C)(C)C)on4)c3C)c2cc1OC | 7.42 | 6.75 | – | – |
| COc1cc2ncnc(Oc3cccc(NC(=O)Nc4cccc(C(F)(F)F)c4)c3)c2cc1OC | 7.34 | 5.78 | – | – |
| COc1cc2c(Oc3cccc(NC(=O)Nc4cc(C(C)(C)C)on4)c3)ncnc2cc1OCCN1CCOCC1 | 7.47 | 6.78 | 52 | AUC [4]: 48 µM·h; inhibition in vivo at 100 mg/kg [5]: 65%; Activity [6]: inactive; Activity [7]: Non-toxic; Activity [8]: Non-toxic; inhibition in vivo at 100 mg/kg [9]: 70%; inhibition in vivo at 100 mg/kg [10]: 50%; Activity [11]: 11 µM; Activity [12]: 2 µM |
| COc1cc2ncnc(Sc3cccc(NC(=O)Nc4cc(C(C)(C)C)on4)c3)c2cc1OC [listing 1 of 2 here] | – | – | – | Activity [13]: Active; Activity [14]: Active; Activity [15]: inactive |
| COc1cc2ncnc(Oc3cc(NC(=O)Nc4cc(C(C)(C)C)on4)c(F)cc3F)c2cc1OC | 7.34 | 6.95 | 14 | – |
| COc1cc2ncnc(Nc3cccc(NC(=O)Nc4cc(C(C)(C)C)on4)c3)c2cc1OC | 7.40 | 7.09 | – | – |
| COCCOc1cc2c(Oc3cccc(NC(=O)Nc4cc(C(C)(C)C)on4)c3)ncnc2cc1OC.Cl | – | – | 13 | – |

| Compound | pKd [1] | pIC50 [2] | bioavailability [3] [%] | also measured |
| --- | --- | --- | --- | --- |
| COc1cc2ncnc(Oc3cccc(NC(=O)Nc4cc(C(C)(C)C)on4)c3)c2cc1OCCCN1CCOCC1 | 7.54 | 7.44 | – | – |
| COc1cc2c(Oc3cccc(NC(=O)Nc4cc(C(C)(C)C)on4)c3)ncnc2cc1O | 7.24 | 6.96 | < 1 | – |
| COCCOc1cc2ncnc(Oc3cccc(NC(=O)Nc4cc(C(C)(C)C)on4)c3)c2cc1OC.Cl | – | – | 56 | – |
| COc1cc2ncnc(Oc3cccc(NC(=O)Nc4ccc(C(C)(C)C)cc4)c3)c2cc1OC | 7.02 | 6.54 | 15 | – |
| COc1cc2ncnc(Oc3cccc(NC(=O)Nc4cc(C(C)(C)C)on4)c3)c2cc1OC [listing 1 of 2 here] | – | – | – | Activity [16]: Active; inhibition [10]: inactive |
| COCCOc1cc2ncnc(Oc3cccc(NC(=O)Nc4cc(C(C)(C)C)on4)c3)c2cc1OC | 7.24 | 7.00 | – | – |
| COc1cc2ncnc(Sc3cccc(NC(=O)Nc4cc(C(C)(C)C)on4)c3)c2cc1OC [listing 2 of 2 here] | 7.21 | 6.93 | – | AUC [17]: 22 µM·h; inhibition in vivo at 100 mg/kg [5]: 45%; inhibition in vivo at 55 mg/kg [18]: 45%; Activity [7]: Non-toxic; Activity [8]: Non-toxic; inhibition in vivo at 100 mg/kg [9]: 75%; inhibition in vivo at 100 mg/kg [10]: 55%; Activity [11]: 0.2 µM; Activity [12]: 0.2 µM |
| COc1cc2ncnc(Oc3cccc(NC(=O)Nc4cc(C(C)(C)C)on4)c3)c2cc1O | 7.34 | 7.07 | – | – |
| COc1cc2ncnc(Nc3ccc(NC(=O)Nc4cc(C(C)(C)C)on4)cc3)c2cc1OC.Cl | – | – | < 1 | – |
| COc1cc2ncnc(Oc3cccc(NC(=O)Nc4cccc(C(C)(C)C)c4)c3)c2cc1OC | 7.44 | 6.48 | – | – |
| COc1cc2ncnc(Oc3cc(NC(=O)Nc4cc(C(C)(C)C)on4)ccc3F)c2cc1OC.Cl | – | – | 22 | – |
| CCOc1cc2c(Oc3cccc(NC(=O)Nc4cc(C(C)(C)C)on4)c3)ncnc2cc1OC | 7.17 | 7.10 | – | – |
| COc1cc2ncnc(Oc3cccc(NC(=O)Nc4cc(C(C)(C)C)on4)c3)c2cc1OCCCN1CCOCC1.Cl | – | – | 20 | – |
| COc1cc2ncnc(Sc3cccc(NC(=O)Nc4cc(C(C)(C)C)on4)c3)c2cc1OC.Cl | – | – | 24 | – |
| COc1cc2ncnc(Oc3cccc(NC(=O)Nc4cc(C(C)(C)C)on4)c3)c2cc1OC [listing 2 of 2 here] | 7.14 | 6.92 | – | – |
| COc1cc2ncnc(Nc3cccc(NC(=O)Nc4cc(C(C)(C)C)on4)c3)c2cc1OC.Cl | – | – | 1.9 | – |
| COc1cc2ncnc(Oc3cccc(NC(=O)Nc4cc(C(C)(C)C)on4)c3)c2cc1OC.Cl | – | – | 49 | AUC [17]: 12.5 µM·h; Activity [19]: 55%; Activity [7]: 8%; inhibition in vivo at 100 mg/kg [9]: ≥ 50%; Activity [11]: 24 µM; Activity [12]: 2.5 µM |
| COc1cc2ncnc(Oc3cc(NC(=O)Nc4cc(C(C)(C)C)on4)ccc3F)c2cc1OC | 7.14 | 7.21 | – | – |
| COCCOc1cc2c(Oc3cccc(NC(=O)Nc4cc(C(C)(C)C)on4)c3)ncnc2cc1OC | 7.32 | 7.23 | – | – |
